These results are taken from ChEMBL document CHEMBL1151755, “Crystal structure of the peroxisome proliferator-activated receptor gamma (PPARgamma) ligand binding domain complexed with a novel partial agonist: a new region of the hydrophobic pocket could be exploited for drug design” (J Med Chem, 2008).

Common to all, as to format: cell-based
Conditions in all cases: HepG2

In assay [1] the target is T1, Peroxisome proliferator-activated receptor alpha (Homo sapiens) (UniProt Q07869).
T1 sequence (whole entry): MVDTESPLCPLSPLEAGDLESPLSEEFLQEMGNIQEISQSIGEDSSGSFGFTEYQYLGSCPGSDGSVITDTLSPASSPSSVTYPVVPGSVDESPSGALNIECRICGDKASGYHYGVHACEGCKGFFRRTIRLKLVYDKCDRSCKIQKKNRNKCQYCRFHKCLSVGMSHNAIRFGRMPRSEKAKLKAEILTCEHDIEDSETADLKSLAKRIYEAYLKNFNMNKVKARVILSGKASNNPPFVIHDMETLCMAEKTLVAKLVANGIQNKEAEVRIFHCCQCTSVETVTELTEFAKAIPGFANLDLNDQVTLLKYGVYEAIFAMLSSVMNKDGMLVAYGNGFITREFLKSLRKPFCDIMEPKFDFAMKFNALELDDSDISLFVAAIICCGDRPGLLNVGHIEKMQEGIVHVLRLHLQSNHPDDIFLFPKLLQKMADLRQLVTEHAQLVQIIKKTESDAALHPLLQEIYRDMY
Nature of the assay: Agonist activity at human PPARalpha ligand binding domain expressed in human Hep G2 cells co-transfected with Gal4-DBD by luciferase reporter gene assay relative to Wy 14,643. In outline:
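HepG2 cells received the Gal4-receptor LBD construct (50 ng), pGal4UAS-luciferase (100 ng) and pCMVβ (300 ng) by calcium phosphate coprecipitation for 4 h. They were then treated in serum-free DMEM/F-12 with ligand or 0.1% ethanol for 20 h. Luciferase was normalized to β-galactosidase, and efficacy was expressed as percent of the Wy 14,643 maximum (100%). Values are mean ± SEM of 3–5 experiments in triplicate.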

Assay [2] addresses T2, Bile acid receptor (Homo sapiens) (UniProt Q96RI1).
T2 sequence (whole entry): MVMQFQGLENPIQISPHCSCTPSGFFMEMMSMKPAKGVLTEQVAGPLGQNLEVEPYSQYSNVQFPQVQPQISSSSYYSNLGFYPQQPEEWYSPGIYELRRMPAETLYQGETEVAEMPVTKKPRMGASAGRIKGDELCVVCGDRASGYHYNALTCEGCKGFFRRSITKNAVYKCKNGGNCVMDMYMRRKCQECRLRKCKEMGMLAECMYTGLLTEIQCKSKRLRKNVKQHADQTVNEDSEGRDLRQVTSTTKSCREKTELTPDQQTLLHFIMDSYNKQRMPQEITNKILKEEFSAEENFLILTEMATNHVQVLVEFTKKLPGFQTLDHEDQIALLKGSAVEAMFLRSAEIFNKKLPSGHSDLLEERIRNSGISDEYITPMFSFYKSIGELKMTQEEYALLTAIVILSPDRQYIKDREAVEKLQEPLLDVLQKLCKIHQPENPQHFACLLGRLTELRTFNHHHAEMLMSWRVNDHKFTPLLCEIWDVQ
Put plainly: Increase in transcriptional activity of FXR ligand binding domain expressed in human Hep G2 cells co-transfected with Gal4-DBD by luciferase reporter gene assay. In outline: (§1)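 HepG2 cells transfected for 4 h by calcium phosphate coprecipitation with 100 ng pGal4UAS-luciferase, 50 ng Gal4-LBD receptor vector and 300 ng CMV-β-galactosidase plasmid for normalization. Cells were washed in PBS, then refed with serum-free DMEM/F-12 containing penicillin/streptomycin and compound or 0.1% ethanol vehicle for 20 h. Luciferase read-out was normalized to β-galactosidase. Experiments were repeated at least three times.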
On the technique in general: A reporter such as luciferase makes a cellular process visible.

The target in assay [3] is T3, Thyroid hormone receptor alpha (Homo sapiens) (UniProt P10827).
T3 sequence (whole entry): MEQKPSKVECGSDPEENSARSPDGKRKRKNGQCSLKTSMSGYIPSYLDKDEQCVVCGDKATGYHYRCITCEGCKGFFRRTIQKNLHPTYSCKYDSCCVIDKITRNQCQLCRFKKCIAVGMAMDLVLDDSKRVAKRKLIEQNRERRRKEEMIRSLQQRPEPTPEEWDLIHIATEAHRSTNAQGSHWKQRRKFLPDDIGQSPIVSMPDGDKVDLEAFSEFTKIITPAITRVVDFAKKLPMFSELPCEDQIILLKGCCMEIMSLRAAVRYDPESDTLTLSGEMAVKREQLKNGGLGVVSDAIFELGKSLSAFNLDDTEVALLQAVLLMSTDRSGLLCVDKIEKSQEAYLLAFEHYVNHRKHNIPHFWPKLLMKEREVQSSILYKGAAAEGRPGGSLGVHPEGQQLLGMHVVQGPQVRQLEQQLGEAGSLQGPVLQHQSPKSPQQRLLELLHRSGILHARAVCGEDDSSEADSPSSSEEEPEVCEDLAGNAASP
Nature of the assay: Increase in transcriptional activity of TRalpha ligand binding domain expressed in human Hep G2 cells co-transfected with Gal4-DBD by luciferase reporter gene assay. Summed up: as §1

In assay [4] the target is T4, Hepatocyte nuclear factor 4-alpha (Homo sapiens) (UniProt P41235).
T4 sequence (whole entry): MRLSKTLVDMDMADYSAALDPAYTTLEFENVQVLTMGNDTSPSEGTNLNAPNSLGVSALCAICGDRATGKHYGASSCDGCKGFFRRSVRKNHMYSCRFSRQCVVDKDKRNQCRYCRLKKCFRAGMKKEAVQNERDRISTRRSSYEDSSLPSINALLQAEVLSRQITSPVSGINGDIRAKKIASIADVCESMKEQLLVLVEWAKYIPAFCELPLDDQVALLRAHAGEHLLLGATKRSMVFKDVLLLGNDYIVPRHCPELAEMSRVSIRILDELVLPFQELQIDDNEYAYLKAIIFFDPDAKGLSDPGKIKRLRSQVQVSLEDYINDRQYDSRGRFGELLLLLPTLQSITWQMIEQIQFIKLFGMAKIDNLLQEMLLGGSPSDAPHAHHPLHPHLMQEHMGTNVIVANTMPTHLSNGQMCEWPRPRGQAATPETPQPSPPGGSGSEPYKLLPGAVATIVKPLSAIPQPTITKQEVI
Nature of the assay: Increase in transcriptional activity of HNF-4alpha ligand binding domain expressed in human Hep G2 cells co-transfected with Gal4-DBD by luciferase reporter gene assay. In outline: as §1

For assay [5], the target named is Nuclear receptor subfamily 4 group A member 2 (Homo sapiens) (UniProt P43354). Nature of the assay: Increase in transcriptional activity of Nurr1 ligand binding domain expressed in human Hep G2 cells co-transfected with Gal4-DBD by luciferase reporter gene assay. In outline:
as §1

Activity calls are given as the source filed them. No cut-off for these calls is given here.

Nuclear receptor subfamily 4 group A member 2 (Homo sapiens), sequence (P43354 whole entry, the tested form may be a part): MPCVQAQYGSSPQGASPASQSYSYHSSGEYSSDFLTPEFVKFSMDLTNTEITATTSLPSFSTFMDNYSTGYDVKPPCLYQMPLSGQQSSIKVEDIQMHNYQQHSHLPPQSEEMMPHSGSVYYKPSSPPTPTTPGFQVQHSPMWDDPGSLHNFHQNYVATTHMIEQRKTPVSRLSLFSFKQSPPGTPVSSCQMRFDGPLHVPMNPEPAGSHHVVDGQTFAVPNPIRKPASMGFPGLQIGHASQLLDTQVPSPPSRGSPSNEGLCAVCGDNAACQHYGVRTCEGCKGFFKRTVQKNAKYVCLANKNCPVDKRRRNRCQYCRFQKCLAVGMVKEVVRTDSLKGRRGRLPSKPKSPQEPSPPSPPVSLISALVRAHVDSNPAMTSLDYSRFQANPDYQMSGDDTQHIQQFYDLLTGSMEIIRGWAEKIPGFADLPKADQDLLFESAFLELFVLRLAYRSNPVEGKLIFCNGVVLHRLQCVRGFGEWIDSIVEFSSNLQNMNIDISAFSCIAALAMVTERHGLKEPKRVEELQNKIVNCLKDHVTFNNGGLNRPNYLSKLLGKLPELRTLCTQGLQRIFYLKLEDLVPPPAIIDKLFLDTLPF

With `O=C(O)[C@@H](Cc1ccccc1)Oc1ccc(-c2ccccc2)cc1`, the result in assay [1], in assay [2], in assay [3], in assay [4] and in assay [5] was inactive.
In assay [1], `O=C(O)[C@H](Cc1ccccc1)Oc1ccc(-c2ccccc2)cc1` yielded an Efficacy of 100%. The outcome in assay [2], in assay [3], in assay [4] and in assay [5] was inactive.
